Tests used:
[1] = system: Bacteria; assay: Inhibition of bacterial L1 expressed in Escherichia coli DH10B assessed as potentiation of cefazolin-induced antibacterial activity by measuring cefazolin MIC at 256 ug/ml after 16 hrs by broth micro-dilution method (reference value: 32 ug/ml)
Method in brief: (§1)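 Dose-dependent cefazolin MIC assay against E. coli DH10B expressing L1 from a pBCSK plasmid, with varied inhibitor doses up to 256 µg/mL. Fold decrease in MIC was taken relative to cefazolin alone. Medium pH was monitored during the assay.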

[2] = Inhibition of bacterial ImiS expressed in Escherichia coli BL21(DE3) using imipenem as substrate by spectrometric method; parameters: species or system Bacteria
Method in brief: (§2)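 Purified enzymes, overexpressed and purified by earlier methods, assayed under steady-state conditions by UV spectrometry in 50 mM Tris, pH 7.0. Substrate for NDM-1, VIM-2 and L1 was cefazolin (50 µM), read at 262 nm. Substrate for ImiS was imipenem (60 µM), read at 300 nm. Inhibitor varied 0–50 µM; IC50 is the concentration giving 50% loss of activity.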

[3] = system: Bacteria; assay: Inhibition of bacterial L1 expressed in Escherichia coli DH10B assessed as potentiation of cefazolin-induced antibacterial activity by measuring fold reduction in cefazolin MIC at 32 ug/ml after 16 hrs by broth micro-dilution method relative to cefazolin alone; method in brief: as §1
[4] = system: Escherichia coli; assay: Toxicity against Escherichia coli DH10B up to 256 ug/ml after 16 hrs by broth micro-dilution method; assay type: organism-based, K-12 substr. DH10B; conditions: in vivo
Method in brief: (§3)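 Compounds alone, at the same doses used in the MIC potentiation assays, tested for antibacterial effect against E. coli with and without MβL expression.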

[5] = system: Bacteria; assay: Inhibition of bacterial VIM2 expressed in Escherichia coli BL21(DE3) at 4 uM using cefazolin as substrate by spectrometric method relative to control
[6] = Inhibition of bacterial NDM1 expressed in Escherichia coli BL21(DE3) using cefazolin as substrate by spectrometric method; parameters: species or system Bacteria; method in brief: as §2
[7] = system: Bacteria; assay: Inhibition of bacterial ImiS expressed in Escherichia coli DH10B assessed as potentiation of imipenem-induced antibacterial activity by measuring imipenem MIC at 32 ug/ml after 16 hrs by broth micro-dilution method (reference value: 2 ug/ml)
[8] = Inhibition of bacterial L1 expressed in Escherichia coli BL21(DE3) using cefazolin as substrate by spectrometric method; parameters: species or system Bacteria; method in brief: as §2
[9] = Cytotoxicity against mouse L929 cells assessed as cell viability up to 200 uM after 48 hrs by CCK8 assay relative to control; assay type: cell-based; conditions: read-out: Activity
Method in brief: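 Mouse fibroblast L929 cells exposed to inhibitors at 12.5, 25, 50, 100, 200 and 400 µM working concentrations; percentage of cells maintaining viability measured.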

[10] = system: Bacteria; assay: Inhibition of bacterial L1 expressed in Escherichia coli DH10B assessed as potentiation of cefazolin-induced antibacterial activity by measuring cefazolin MIC at 16 ug/ml after 16 hrs by broth micro-dilution method (reference value: 32 ug/ml); method in brief: as §1
[11] = system: Bacteria; assay: Inhibition of bacterial L1 expressed in Escherichia coli DH10B assessed as potentiation of cefazolin-induced antibacterial activity by measuring fold reduction in cefazolin MIC at 256 ug/ml after 16 hrs by broth micro-dilution method relative to cefazolin alone; method in brief: as §1
[12] = system: Bacteria; assay: Inhibition of bacterial VIM2 expressed in Escherichia coli DH10B assessed as potentiation of cefazolin-induced antibacterial activity by measuring fold reduction in cefazolin MIC at 32 ug/ml after 16 hrs by broth micro-dilution method relative to cefazolin alone
[13] = system: Bacteria; assay: Inhibition of bacterial ImiS expressed in Escherichia coli BL21(DE3) at 40 uM using imipenem as substrate by spectrometric method relative to control
[14] = system: Bacteria; assay: Inhibition of bacterial L1 expressed in Escherichia coli DH10B assessed as potentiation of cefazolin-induced antibacterial activity by measuring cefazolin MIC at 64 ug/ml after 16 hrs by broth micro-dilution method (reference value: 32 ug/ml); method in brief: as §1
[15] = Inhibition of bacterial VIM2 expressed in Escherichia coli BL21(DE3) using cefazolin as substrate by spectrometric method; parameters: species or system Bacteria; method in brief: as §2
[16] = system: Bacteria; assay: Inhibition of bacterial L1 expressed in Escherichia coli DH10B assessed as potentiation of cefazolin-induced antibacterial activity by measuring cefazolin MIC at 32 ug/ml after 16 hrs by broth micro-dilution method (reference value: 32 ug/ml); method in brief: as §1
[17] = system: Bacteria; assay: Inhibition of bacterial L1 expressed in Escherichia coli DH10B assessed as potentiation of cefazolin-induced antibacterial activity by measuring cefazolin MIC at 128 ug/ml after 16 hrs by broth micro-dilution method (reference value: 32 ug/ml); method in brief: as §1
[18] = system: Bacteria; assay: Inhibition of bacterial NDM1 expressed in Escherichia coli BL21(DE3) at 20 uM using cefazolin as substrate by spectrometric method relative to control
[19] = system: Escherichia coli; assay: Toxicity against Escherichia coli DH10B expressing bacterial L1 up to 256 ug/ml after 16 hrs by broth micro-dilution method; assay type: organism-based, K-12 substr. DH10B; conditions: in vivo; method in brief: as §3
[20] = system: Bacteria; assay: Inhibition of bacterial NDM1 expressed in Escherichia coli DH10B assessed as potentiation of cefazolin-induced antibacterial activity by measuring cefazolin MIC at 32 ug/ml after 16 hrs by broth micro-dilution method (reference value: 8 ug/ml)
[21] = system: Bacteria; assay: Inhibition of bacterial L1 expressed in Escherichia coli DH10B assessed as potentiation of cefazolin-induced antibacterial activity by measuring decrease in cefazolin MIC after 16 hrs by broth micro-dilution method; method in brief: as §1
[22] = system: Bacteria; assay: Inhibition of bacterial VIM2 expressed in Escherichia coli DH10B assessed as potentiation of cefazolin-induced antibacterial activity by measuring cefazolin MIC at 32 ug/ml after 16 hrs by broth micro-dilution method (reference value: 512 ug/ml)
[23] = system: Bacteria; assay: Inhibition of bacterial L1 expressed in Escherichia coli BL21(DE3) at 0.8 uM using cefazolin as substrate by spectrometric method relative to control
[24] = system: Bacteria; assay: Inhibition of bacterial VIM2 expressed in Escherichia coli BL21(DE3) at 50 uM using cefazolin as substrate by spectrometric method relative to control
[25] = Stability of the compound in pH 7 Tris buffer at 50 uM after 24 hrs in presence of bacterial L1 by UV-Vis spectra analysis; assay type: ADME; conditions: pH 7, 24 h
Method in brief: (§4)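 Compound at 50 µM held in MES (pH 5.5, 6.0, 6.5), in Tris (pH 7.0–8.5), or in Tris pH 7.0 containing L1. Absorbance change at 401 nm followed over 24 h.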

[26] = system: Bacteria; assay: Inhibition of bacterial NDM1 expressed in Escherichia coli DH10B assessed as potentiation of cefazolin-induced antibacterial activity by measuring fold reduction in cefazolin MIC at 32 ug/ml after 16 hrs by broth micro-dilution method relative to cefazolin alone
[27] = Stability of the compound in pH 6 to 6.5 MES buffer at 50 uM after 24 hrs by UV-Vis spectra analysis; assay type: physicochemical; conditions: pH 6, 24 h; method in brief: as §4
[28] = Stability of the compound in pH 7 Tris buffer at 50 uM after 24 hrs by UV-Vis spectra analysis; assay type: physicochemical; conditions: pH 7, 24 h; method in brief: as §4

SMILES | MIC [1] [µg/mL] | IC50 [2] [nM] | fold change (FC) [3] | Activity [4] | IC50 [6] [nM] | MIC [7] [µg/mL] | IC50 [8] [nM] | viability at 48 h [9] [%] | MIC [10] [µg/mL] | fold change (FC) [11] | fold change (FC) [12] | MIC [14] [µg/mL] | IC50 [15] [nM] | MIC [16] [µg/mL] | MIC [17] [µg/mL] | Activity [19] | MIC [20] [µg/mL] | inhibition [21] | MIC [22] [µg/mL] | fold change (FC) [26] | also measured
O=C(O)c1ccc(N2C(=O)/C(=C/c3ccccc3[N+](=O)[O-])SC2=S)cc1 | 2 | 3000 | 8 | Non-Toxic | 1310 | 1 | 50 | 80 | 16 | 16 | 4 | 4 | 190 | 4 | 2 | Non-Toxic | 4 | Dose-dependent effect | 128 | – | inhibition [5]: > 95%; inhibition [13]: > 95%; inhibition [18]: > 95%; inhibition [23]: > 95%
COc1ccc(/C=C2\SC(=S)N(c3ccc(C(=O)O)cc3)C2=O)cc1 | – | 15000 | 8 | – | 12000 | 0.5 | 310 | – | – | – | – | – | – | 4 | – | – | 2 | – | > 512 | 4 to 8 | inhibition [24]: < 50%; Stability [25]: Stable; Stability [27]: Stable; Stability [28]: Stable
O=C(O)c1ccc(N2C(=O)/C(=C/c3ccc([N+](=O)[O-])cc3[N+](=O)[O-])SC2=S)cc1 | 1 | 15900 | 8 | Non-Toxic | 6700 | 1 | 20 | > 80 | 8 | 32 | 4 | 2 | 3900 | 4 | 2 | Non-Toxic | 1 | Dose-dependent effect | 128 | 4 to 8 | –

From ChEMBL document CHEMBL4251739, “Rhodanine as a Potent Scaffold for the Development of Broad-Spectrum Metallo-β-lactamase Inhibitors” (ACS Med Chem Lett, 2018)
